# Compound activity: PubChem BioAssay, several laboratories
# This excerpt belongs to a sample that is enriched for hits.
# CHOP inhibitor = inhibitors of CHOP induction in ER stress response; CHO-K1 CHOP-promoter luciferase, tunicamycin-induced, 15-18 h; inhibition, % at 10 µM; hit rate 3.8% among 220,000;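 active = compounds that reduced the stress-induced luciferase reporter signal by more than about 70% of percent inhibition, limit read from the data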;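 also: 0% = tunicamycin plus vehicle and 100% = wells without tunicamycin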
# Dynein transport = dynein cargo transport inhibition; AID 1381; hit rate 0.47% among 220,000; z-score, hits read low; 3617.4 mouse cells, GR-EGFP nuclear translocation imaging; test concentration mostly 20 µM; stimulated with dexamethasone, 1 µM; active compounds read low;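 active = plate z-score of nuclear minus cytoplasmic receptor signal below a set negative limit, without overly bright fluorescence or cell loss, cut at about -3.5 in these data, passing the limit was not always enough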;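 also: z-score of nuclear minus cytoplasmic ring GR-EGFP intensity difference per well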
#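 Buffer or medium: Induction medium lacking tetracycline, stripped serum | Also added: Dexamethasone agonist, 1.0 µM final, for 30 min | Timing: 48 h induction, 1 h compound, 30 min dex at 37 °C | Detection: Formaldehyde fixation, Hoechst nuclear stain, 10x automated fluorescence imaging | Measure: Nuclear versus cytoplasmic GR-EGFP signal, averaged per well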
# UPR XBP1 act = adaptive UPR (XBP1) activation; CHO-XBP1 luciferase reporter, IRE1-XBP1 UPR activation, luminescence; percent of tunicamycin response, DMSO as zero; activation, % at 20 µM; hit rate 0.33% among 330,000; AID 463104;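 active = versus positive control, 20 µM dose yields 30% or more activation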;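 also: 100% = tunicamycin at 10 µg/mL and 0% = DMSO only wells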
#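 Test system: CHO-XBP1 luciferase reporter cells | Buffer or medium: Serum-containing F12 medium, 10% FBS | Schedule: 6 h compound exposure at 37 °C, 5% CO2 | Detection: Steady-Glo luciferase glow luminescence, 10 min after reagent addition | Read-out basis: Activation, % of tunicamycin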
# CHOP UPR activ = activators of apoptotic arm of unfolded protein response (CHOP); CHO-CHOP luciferase reporter, UPR activation, luminescence; percent of tunicamycin response over DMSO baseline; activation, % at 10 µM; hit rate 0.34% among 330,000; AID 449763;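 active = at 10 µM dose, activation of 40% or more, normalized to positive control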;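 also: 100% = tunicamycin at 10 µg/mL and 0% = DMSO alone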
#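 System: CHO-CHOP luciferase reporter cell line; amount: 500 cells/well; buffer or medium: F12 medium containing 10% fetal bovine serum; incubation: 6 h compound exposure at 37 °C after overnight seeding; measured by: luciferase luminescence after 10 min with Steady-Glo reagent; evaluation: % reporter activation, DMSO baseline versus tunicamycin full activation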
# T cruzi inh = T. cruzi replication inhibition; hit rate 1.4% among 300,000; AID 1885; T. cruzi beta-gal in NIH3T3, luminescence, 90 h; inhibition, % (concentration not given with the values);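 active = mean inhibition across valid replicates above about 55%, limit read from the data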;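 also: signal also drops with host cell toxicity which is not excluded here; 0% = plate median of DMSO wells and 100% = zero luminescence signal; higher percent means less beta-gal luminescence so fewer parasites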
#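 Material: NIH/3T3 host cells with β-galactosidase reporter T. cruzi; Input: 5,000 host fibroblasts per well; Medium: DMEM, 2% fetal bovine serum; Compound: 50 nL DMSO compound solution per well; Schedule: 3 h host attachment, then at least 90 h co-culture; Detection: luminescent β-galactosidase signal after 60 min lysis.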
# Lmaj promast = inhibitors of Leishmania major promastigote growth; AID 1063; hit rate 9% among 200,000; Leishmania major promastigotes, resazurin fluorescence viability; inhibition, % at 10 µM; in the data active = inhibition above about 50%;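 also: promastigotes grown with compound for 44 hours at 28 °C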
# An asterisk follows results filed as active; u = inconclusive; x = no result shown.
SMILES,CHOP inhibitor,Dynein transport,UPR XBP1 act,CHOP UPR activ,T cruzi inh,Lmaj promast
Cc1ccc(-n2nc3c(c2NC(=O)C(C)C)CS(=O)(=O)C3)c(C)c1,x,x,-2,-1,-25,x
CCOC(=O)/C(C#N)=C/c1ccc(OCC(=O)Nc2ccc(OC)cc2)c(OC)c1,7,x,-2,0,-14,-3
COc1ccc(/C=C/C(=O)Nc2nnc(C(C)C)s2)cc1OC,59,0.6,-3,4,3,x
Cc1[nH]c(=O)c(C(=O)/C=C/c2ccccc2F)c2c1CCCC2,-21,-3.3,0,25,u,100*
C=Cc1ccc(COC(=O)c2cn(CC)c3nc(C)ccc3c2=O)cc1,x,x,-3,-2,0,x
Cc1ccc(Nc2nc(-c3sc(NC(=O)c4cccc(Cl)c4)nc3C)cs2)cc1,-26,0.14,-2,1,-25,28
CN(C)CCCN(C(=O)c1ccc(S(=O)(=O)N2CCCCCC2)cc1)c1nc2c(F)cc(F)cc2s1,x,x,0,2,53,x
O=C1CC(Cc2ccccc2)C(=O)N1CCc1ccc2c(c1)OCO2 (configuration not stated),24,-0.42,-1,-2,7,100*
CCOc1ccc(N2C=Nc3ccc(OCC)cc3C2)cc1,x,x,-2,2,24,x
CC(C)[C@H](NC(=O)CCCn1nnc2ccccc2c1=O)C(=O)O,16,0.23,0,-1,-16,x
NS(=O)(=O)c1ccc(CCNC(=O)COC(=O)C2COc3ccccc3O2)cc1 (configuration not stated),x,x,0,-1,x,x
Cc1sc2ccccc2[n+]1CC(=O)O,16,0.23,-4,-1,-29,x
CCCCn1c(N)c(N(CCOC)C(=O)Cn2c(=O)oc3ccccc32)c(=O)[nH]c1=O,x,x,0,-2,0,x
O=C(Nc1nc(-c2ccc(S(=O)(=O)N3CCCC3)cc2)cs1)c1ccco1,9,0.52,0,4,11,97*
CC(=O)Nc1ccc2nc(C3CC3)n(Cc3ccc(Cl)cc3)c(=O)c2c1,-17,-0.36,4,8,27,84*
COc1cccc(CN2CCN(C3CCN(c4ccccc4F)CC3)CC2CCO)c1 (configuration not stated),31,-1.4,5,-1,43,95*
CC1C(=O)CC(c2ccccc2)N(C)C1c1ccccc1 (configuration not stated),79*,1.8,1,0,0,2
COc1cc(OC)c(-c2nnc3n(CCc4ccccc4)c(=O)c4ccccc4n23)cc1OC,8,1.1,0,2,13,25
CCN(CC)Cc1c(O)ccc2c([N+](=O)[O-])c(C)n(-c3ccc(OC)cc3)c12,43,0.3,-3,-5,1,69*
Cc1ccc(S(=O)(=O)N2CCOCC2)cc1NC(=O)COC(=O)c1ccc(OCc2c(C)noc2C)cc1,-12,-0.94,-4,-2,-4,76*
Cc1cccc2cc(C(c3nnnn3Cc3ccccc3)N3CCN(c4ccccc4)CC3)c(=O)[nH]c12 (configuration not stated),-16,1.8,0,-2,7,51*
CCNC(=S)Nc1scc(-c2ccccc2)c1C(=O)OCC,-5,-0.59,-1,1,3,25
O=S(=O)(c1cnccc1N1CCN(/N=C/c2ccccc2)CC1)N1CCCCC1,40,0.22,-2,-5,32,50*
C=CCn1c(SCc2cc(=O)n3cc(C)ccc3n2)nnc1-c1cccc(C)c1,13,0.51,-4,2,-5,52*
CCN1CCN(c2ccc(S(=O)(=O)N3CCCCC3)cc2NC(=O)/C=C/c2ccc([N+](=O)[O-])cc2)CC1,x,x,4,5,50,x
COc1ccc(N2CCN(C(=O)CCn3nnc4ccccc43)CC2)cc1,-12,0.16,-3,1,4,89*
COCCNC(=S)N1CCN(Cc2cccc(OC)c2)CC1,28,0.58,8,-3,-2,3
